Calls of active or inactive are those of the source. No cut-off for these calls is given here.
Assays:
[1] = target: Prothrombin (Homo sapiens) (UniProt P00734); experiment: Inhibition of thrombin (unknown origin) using Boc-Val-Pro-Arg-AMC as substrate at 25 uM preincubated with protein for 15 mins followed by substrate addition measured for 10 mins by continuous fluorimetric assay relative to control
West Nile virus [2] = experiment: Inhibition of West Nile virus NS2B-NS3 protease at 0 to 48 uM incubated for 1 hr by tryptophan quenching assay
dengue virus type 2 [3] = experiment: Inhibition of Dengue virus serotype-2 NS2B-NS3 protease at 0 to 48 uM incubated for 1 hr by tryptophan quenching assay
[4] = Retention time of compound by RP-HPLC analysis; format: physicochemical
[5] = Cytotoxicity against human HuH7 cells infected with Dengue virus serotype-2 assessed as cell viability after 48 hrs by Cell-Titer-Glo luminescent viability assay; format: cell-based, Huh-7
Summary of the method: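 Huh-7 cells (10^4/well) were seeded in DMEM + 10% FBS overnight, then infected with WT DENV-2 (MOI 1) in the presence of compound, triplicate per concentration. After 48 h at 37 °C, medium was replaced with fresh DMEM and viability was read by CellTiter-Glo luminescence. CC50 was determined.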

West Nile virus [6] = experiment: Potency index, ratio of EC50 for relative to Bz-Lys-Arg-Phg-NH2 to EC50 for test compound for antiviral activity against West Nile virus infected in human HuH7 cells after 3 days by virus yield reduction assay; format: functional, Huh-7
Summary of the method: (§1)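 Huh-7 cells (10^4/well) in DMEM + 10% FBS, overnight at 37 °C, then infected with WNV (MOI 0.1) plus compound, triplicate, 48 h. Pooled supernatant plaque-titrated on Vero E6 (10^-2 to 10^-7, 3 days, crystal violet), giving EC50 by nonlinear fit. Viability of the same infected cells by CellTiter-Glo luminescence gave CC50. Reference inhibitor also assayed.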

Trypsin (Homo sapiens) = Trypsin (Homo sapiens) (UniProt P07477+P07478+P35030); experiment: Inhibition of trypsin (unknown origin) using Boc-Val-Pro-Arg-AMC as substrate at 25 uM preincubated with protein for 15 mins followed by substrate addition by continuous fluorimetric assay relative to control
West Nile virus [7] = experiment: Inhibition of West Nile virus NS2B-NS3 protease using 2-Abz-Gly-Leu-Lys-Arg-Gly-Gly-[…]-Tyr-NH2 as substrate at 50 uM preincubated with protein for 15 mins followed by substrate addition measured for 15 mins by FRET assay
Summary of the method: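 Linked WNV NS2B-NS3 protease (150 nM) was preincubated 15 min with inhibitor (50 μM final) in 50 mM Tris-HCl pH 9, 10% ethylene glycol, 0.0016% Brij 58. […] Percent inhibition was taken from the slope relative to the no-inhibitor control, in triplicate.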

[8] = Inhibition of West Nile virus NS2B-NS3 protease using 2-Abz-Gly-Leu-Lys-Arg-Gly-Gly-[…]-Tyr-NH2 as substrate preincubated with protein for 15 mins followed by substrate addition measured for 15 mins by FRET assay
Summary of the method: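 WNV NS2B-NS3 linked construct at 75 nM (40 nM in one case) in pH 9 Tris buffer, preincubated 15 min with eight inhibitor concentrations (ranges 0–1 up to 0–50 μM). Substrate was 50 μM, with FRET readout over 15 min. IC50 was fitted from triplicates.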

West Nile virus [9] = experiment: Antiviral activity against West Nile virus infected in human HuH7 cells after 3 days by virus yield reduction assay; format: functional, organism-based; conditions: Huh-7, 72 h
[10] = Permeability of compound after 5 hrs by PAMPA; format: ADME; conditions: read-out: permeability
Summary of the method: (§2)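 Precoated PAMPA plates were equilibrated 1 h at room temperature. Donor wells received 200 μM compound in PBS, in triplicate, and acceptor wells received PBS. After 5 h at room temperature, donor and acceptor concentrations were quantified by RP-HPLC UV at 254 nm against six-point calibration curves (10–200 μM). Pe and mass retention were calculated by literature formulas.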

[11] = Selectivity index, ratio of CC50 for African green monkey Vero cells to EC50 for Dengue virus serotype-2 infected in African green monkey Vero cells; format: toxicity, cell-based; conditions: read-out: Ratio CC50/EC50
[12] = Cytotoxicity against human HuH7 cells infected with West Nile virus assessed as cell viability after 48 hrs by Cell-Titer-Glo luminescent viability assay; format: cell-based, Huh-7
Summary of the method: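 Huh-7 cells (10^4/well, DMEM + 10% FBS, overnight) were infected with WT WNV (MOI 0.1) alongside compound, each concentration in triplicate. After 48 h at 37 °C, fresh DMEM was added and viability was measured by CellTiter-Glo luminescence. CC50 was determined.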

[13] = Permeability of compound assessed as compound mass retention after 5 hrs by PAMPA; format: ADME; summary of the method: as §2
dengue virus type 2 [14] = experiment: Potency index, ratio of EC50 for relative to Bz-Lys-Arg-Phg-NH2 to EC50 for test compound for antiviral activity against Dengue virus serotype-2 infected in African green monkey Vero cells after 7 days by virus yield reduction assay; format: functional
Summary of the method: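 Huh-7 cells (10^4/well) in DMEM + 10% FBS, held overnight at 37 °C, then infected with DENV-2 (MOI 1) with nontoxic compound concentrations. Each concentration in triplicate, 48 h at 37 °C, then supernatants pooled. Titres by plaque assay on Vero E6 (10^-1 to 10^-6 dilutions, 1 h adsorption, 7 days, formaldehyde fix, crystal violet, plaque count). EC50 from nonlinear dose-response fit; reference inhibitor also assayed.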

[15] = Inhibition of Dengue virus serotype-2 NS2B-NS3 protease using 2-Abz-Nle-Lys-Arg-Arg-Ser-(3-NO2)-Tyr-NH2 as substrate preincubated with protein for 15 mins followed by substrate addition measured for 15 mins by FRET assay; parameters: species or system dengue virus type 2
Summary of the method: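 DENV-2 NS2B-NS3 linked construct at 30 nM (15 nM in some cases), same pH 9 Tris buffer, 15 min preincubation and FRET read-out. Eight inhibitor concentrations spanned 0–1, 0–2, 0–6 or 0–50 μM, with substrate at 50 μM. IC50 was fitted from triplicates.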

[16] = Half life in Sprague-Dawley rat liver microsomes incubated for 30 mins by UV-HPLC method; format: ADME
Summary of the method: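 Pooled male rat liver microsomes (0.2 mg/mL protein) with NADPH (10 mM) in DPBS were preincubated 15 min at 37 °C. Compound (100 μM) was added and incubated at 37 °C; aliquots were taken at 0, 2, 5, 10, 20 and 30 min. Samples were quenched with equal-volume acetonitrile, chilled and centrifuged, and parent remaining was quantified by RP-HPLC UV against reference peak areas. Testosterone served as positive control.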

[17] = Selectivity index, ratio of CC50 for human HuH7 cells to EC50 for West Nile virus infected in human HuH7 cells; format: toxicity, cell-based, Huh-7; conditions: read-out: Ratio CC50/EC50; summary of the method: as §1
dengue virus type 2 [18] = experiment: Antiviral activity against Dengue virus serotype-2 infected in African green monkey Vero cells after 7 days by virus yield reduction assay; format: functional, organism-based

inhibition [1]: inactive | inhibition (West Nile virus [2]): Active | inhibition (dengue virus type 2 [3]): Active | Retention_time [4]: 3.28 min | inhibition (Trypsin (Homo sapiens)): inactive | inhibition (West Nile virus [7]): 100% | IC50 [8]: 0.557 µM | EC50 (West Nile virus [9]): 15.6 µM | Papp at 5 h [10]: 0.65 ×10⁻⁶ cm/s | permeability [13]: 1.15% | IC50 [15]: 0.176 µM | half-life [16]: 2.92 h | EC50 (dengue virus type 2 [18]): 3.42 µM
SMILES: COc1cccc(COc2ccc([C@@H](NC(=O)[C@H](CCCCN)NC(=O)[C@H](CCCNC(=N)N)NC(=O)c3ccc(-c4cccs4)s3)C(N)=O)cc2)c1
CC50 at 48 h [5]: > 100 µM | Ratio EC50 (West Nile virus [6]): 7 | selectivity ratio [11]: > 25 | CC50 at 48 h [12]: > 100 µM | Ratio EC50 (dengue virus type 2 [14]): 25 | selectivity ratio [17]: > 7
